From PubChem BioAssay
CHT block: inhibitors of human choline transporter CHT; actives 0.86% (n = 310,000); CHT-expressing cells, membrane potential dye, choline response; hits give low values; B-score at 10 µM;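 active = B-score over 3 SD under the library average, and starting fluorescence ratio not unusually high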;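 note: choline stimulus applied at its EC90 after an EC20 pre-addition; B-score computed on integrated fluorescence ratio after choline addition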
Target sequence (Q9GZV3 whole entry, looked up): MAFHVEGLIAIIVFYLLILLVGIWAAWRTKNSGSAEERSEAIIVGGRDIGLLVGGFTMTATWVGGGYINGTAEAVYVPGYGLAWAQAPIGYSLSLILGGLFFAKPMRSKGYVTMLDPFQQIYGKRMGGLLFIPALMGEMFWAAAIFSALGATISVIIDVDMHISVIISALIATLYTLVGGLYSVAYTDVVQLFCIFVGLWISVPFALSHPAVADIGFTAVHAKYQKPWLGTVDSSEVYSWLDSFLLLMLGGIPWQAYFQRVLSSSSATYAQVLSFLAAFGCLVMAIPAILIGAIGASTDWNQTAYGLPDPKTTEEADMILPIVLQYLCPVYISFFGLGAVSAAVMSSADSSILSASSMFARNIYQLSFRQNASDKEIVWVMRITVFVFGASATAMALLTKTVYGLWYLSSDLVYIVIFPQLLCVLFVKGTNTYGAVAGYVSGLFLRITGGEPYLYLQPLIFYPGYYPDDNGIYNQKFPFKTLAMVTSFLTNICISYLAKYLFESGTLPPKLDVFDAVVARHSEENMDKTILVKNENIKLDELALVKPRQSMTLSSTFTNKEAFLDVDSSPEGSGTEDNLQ
PolyA inh: yeast polyadenylation inhibition; S. cerevisiae SKY197-pL101 polyadenylation reporter, beta-gal luminescence; efflux-impaired pdr1/pdr3 knockout yeast; score 100 = 6 SD above DMSO; activity score, % at 12 µM; actives 0.02% (n = 300,000); AID 1875;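 active = lowest replicate activity score at least 50, where 100 means six control SD above control mean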;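 note: yeast exposed to compound for 9 h at 30 °C; higher score means more reporter readthrough which indicates perturbed polyadenylation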
T cruzi inh: T. cruzi replication inhibition; inhibition, % (test concentration not listed); T. cruzi beta-gal in NIH3T3, luminescence, 90 h; actives 1.4% (n = 300,000); AID 1885;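 active = mean inhibition across valid replicates above about 55%, limit read from the data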;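 note: signal also drops with host cell toxicity which is not excluded here; higher percent means less beta-gal luminescence so fewer parasites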
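Test system: β-gal T. cruzi (Tulahuen C4) inside NIH/3T3 cells / Quantity: 5,000 cells/well / Measured by: luminescence from GalScreen with 0.05% NP40, read after 60 min / Medium: DMEM plus 2% FBS / Measure: parasite load inhibition, % / Reagent: Tulahuen C4 trypomastigotes, 5000/well / Schedule: co-culture of at least 90 h after 3 h attachment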
CHT allo act: allosteric activators of human choline transporter CHT; CHT-expressing cells, membrane potential dye, choline EC20; hits give high values; LV-AA mutant CHT in HEK293 cells; B-score at 10 µM; actives 0.49% (n = 310,000); AID 488977;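 active = initial fluorescence not abnormally high and integrated response B-score, plate-corrected, over 3 SD above library mean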
CHT block conf: confirmation of human choline transporter CHT inhibitors. CHT-expressing cells, choline membrane potential dye; LV-to-AA substituted CHT, HEK293 cells. shares compounds with CHT block. AID 493221. CHT activity remaining % of control (hits give low values), % at 10 µM. actives 70% (n = 2,400);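 active = choline transporter activity left, mean of duplicates at 10 µM, below buffer-only control mean minus 3 SD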;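 note: depolarization triggered by choline at its EC90 following an EC20 pre-addition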
HEK293 CHT ctr: CHT inhibitor counter-screen hit in parental HEK293 cells; membrane potential dye, choline response; active = decrease or increase beyond buffer ±3SD; membrane potential ratio readout (active if shifted either direction beyond buffer ±3SD; no single direction) at 10 µM; actives 4% (n = 2,400); shares compounds with CHT block;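 note: parental cells lack the transporter so any hit is non-specific; ratio is peak minus trough fluorescence over baseline after EC90 choline challenge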
Each line names hits and unclear results; the compound was inactive in the other large screens (follow-up assays come after a bar, where shown). An excerpt weighted towards active compounds, which were near 2.6% of everything screened.

CC1=NN(c2ccccc2)C(=O)/C1=C/c1ccc(Cl)cc1	none
COc1cccc(C2CCCCN2Cc2nc(-c3ccc(C)o3)oc2C)c1 (stereo not given)	none
Cc1ccc(-c2nc3ncccn3c2NC2CCCC2)o1	none
COc1ccc(N(C)C(=O)C2CCCN2S(=O)(=O)c2cccc3nsnc23)cc1 (stereo not given)	none
O=C(/C(=C(\[O-])c1ccccc1)[n+]1ccc2ccccc2c1)c1ccc([N+](=O)[O-])cc1	none
COc1ccc(NC(C)=[N+](C)CCNS(=O)(=O)c2ccc(Cl)cc2)cc1Cl	T cruzi inh 58
CC1Cc2ccccc2N1C(=O)CCS(=O)(=O)c1ccc2c(c1)NC(=O)CS2 (stereo not given)	CHT block -5 | CHT block conf inactive | HEK293 CHT ctr inactive
Cc1cc(Nc2cccc([N+](=O)[O-])c2)c2ccccc2n1	none
CCOc1ccccc1/C=N/NC(=O)c1cccc(S(=O)(=O)N2CCOCC2)c1	none
CC(=O)OC1CC2(C)/C(=N\O)CCC2C2CCc3cc(O)ccc3C12 (stereo not given)	CHT block -11 | CHT block conf 3.2% | HEK293 CHT ctr inactive
Cc1nc(SCC(=O)O)c(C#N)c(C)c1CC(=O)c1ccccc1	none
CCOc1ccccc1C(=O)NC(C(=O)OCC(=O)Nc1nnc(-c2ccccc2)o1)C(C)C (stereo not given)	CHT block -5.7 | CHT block conf inactive | HEK293 CHT ctr inactive
CCCN(c1ccccc1F)S(=O)(=O)c1cc(-c2cc(C)no2)ccc1OC	none
OC12CC3C[C@H](C1)C(N1CCOCC1)[C@@H](C3)C2 (stereo not given in full)	none
Cc1ccc(SC[C@H](Cc2ccccc2)N2CCN(CC(C)C)CCC2=O)cc1	none (no result: CHT block, CHT allo act)
O=[N+]([O-])c1ccc(NNC(=S)Nc2ccc(F)cc2)cc1	CHT block -6.9 | CHT block conf inactive | HEK293 CHT ctr inactive
CCOC(=O)CC1(CC(=O)OCC)NC(=O)c2c(C)sc(C(=O)OCC)c2N1	CHT block -5.13 | CHT block conf 38.3% | HEK293 CHT ctr inactive
Cc1csc(NC(=O)CSc2nnc(-c3ccoc3C)n2Cc2ccco2)n1	CHT block -5.29 | CHT block conf inactive | HEK293 CHT ctr inactive
COc1cccc2cc(C(=O)C3=C(O)C(=O)N(CCN4CCOCC4)C3c3cccc(Cl)c3)oc12 (stereo not given)	none
C/C(Cl)=C\Cn1c(O)c(N=O)c2ccccc21	CHT block -7.06 | CHT block conf 50.5% | HEK293 CHT ctr inactive
COc1ccc(C(=O)OCC(=O)NC(C)CCc2ccccc2)c(OC)c1 (stereo not given)	CHT block -5.7 | CHT block conf inactive | HEK293 CHT ctr inactive
Cc1cccc(C)c1-n1cccc1/C=C1/C(=N)N2C(=NC1=O)SN=C2S(C)(=O)=O	CHT block -5.49 | CHT block conf 50.5% | HEK293 CHT ctr inactive
CCCCC(Br)C(=O)Nc1ccc(S(=O)(=O)Nc2cc(C)nc(C)n2)cc1 (stereo not given)	CHT block -5.77 | CHT block conf 14.5% | HEK293 CHT ctr inactive
CSc1nnc(-c2sccc2OCc2ccc(C)cc2)n1C	CHT block -5.3 | CHT block conf 67% | HEK293 CHT ctr -9.8
COc1ccc2c(Cl)c(-c3nnc4n3CCCCC4)sc2c1	CHT block -6.2 | CHT block conf inactive | HEK293 CHT ctr inactive
CCOC(=O)C1CCCN(C/C(O)=C(\C#N)c2nc(-c3ccc(Cl)cc3)cs2)C1 (stereo not given)	CHT block -5.7 | CHT block conf inactive | HEK293 CHT ctr inactive
CNc1nc(-c2c[nH]c3ccccc23)cs1	none
O=C(NCCc1ccc(Cl)cc1)c1cccc(NC2=NC3CS(=O)(=O)CC3S2)c1 (stereo not given)	none
Nc1cccc2c1C(=O)N(C(=O)/C=C/c1ccc(F)cc1)C2=O	none
CCCCC(=NCCc1c(C)[nH]c2ccc(OC)cc12)C1=C(O)CC(c2ccccc2)CC1=O (stereo not given)	none
CSCCCNC(=O)c1ccc(OC2CCN(CCc3ccccc3)CC2)cc1	CHT block -6 | CHT block conf 51% | HEK293 CHT ctr 4.8
O=C(CCn1nnnc1CN1CCOCC1)N1CCC(c2cccc(Cl)c2)C1 (stereo not given)	none
COc1ccc(/C=C/C(=O)OCC(=O)Nc2ccc(N3CCOCC3)cc2)cc1OC	CHT block -5 | CHT block conf inactive | HEK293 CHT ctr inactive
CCCCN1CCc2c1nc1ccc(Br)cc1c2N	CHT block -5.56 | CHT block conf 50.7% | HEK293 CHT ctr inactive
Cc1ccc(-c2csc3ncnc(N4CCN(C)CC4)c23)cc1C	CHT block -11 | CHT block conf 48% | HEK293 CHT ctr inactive
CCOc1cc(CNCCO)cc(Br)c1OCc1ccccc1Cl	none
CN(C)CCn1c2c(c(SCC(=O)Nc3cccc4ccccc34)nc1=O)CCC2	none
Cc1cccc(N2CCN(C(=O)c3ccc(NS(=O)(=O)c4ccc5[nH]c(=O)[nH]c5c4)cc3)CC2)c1C	CHT block -5.08 | CHT block conf inactive | HEK293 CHT ctr inactive
CCc1nn(CCCC(=O)N2CCc3ccccc3C2)c(=O)c2cc3occc3n12	CHT block -5.7 | CHT block conf 58% | HEK293 CHT ctr -9
C#CC[N+]1(CC#Cc2ccccc2)CCCC1	none
COc1ccc(C(=O)N2CCN(c3cccc(Cl)c3)CC2)c(OC)c1	none
COc1ccccc1CN1C(=O)[C@@H]2C(CC(N)=O)NC3(C(=O)Nc4c3ccc(Cl)c4C)[C@@H]2C1=O (stereo not given in full)	none
CC1C=Cc2ccccc2N1C(=O)c1ccccc1 (stereo not given)	none
CC(C)c1ccc(/C=C/c2ccc(=O)n(C)n2)cc1	CHT block -6.9 | CHT block conf inactive | HEK293 CHT ctr inactive
CCOc1ccccc1CNC(=O)c1ccc(NC(=O)C2=C(C)OCCS2)cc1	none
NC(=O)C1(C(N)=O)OC1c1ccccc1 (stereo not given)	none
O=C(N/N=C/c1cccnc1)c1ccc(CN2c3cccc4cccc(c34)S2(=O)=O)cc1	CHT block -5.01 | CHT block conf inactive | HEK293 CHT ctr inactive
O=S(=O)(c1ccc(F)c(F)c1)N1CCN(CCc2ccccc2)CC1	CHT block -6.8 | CHT block conf 54% | HEK293 CHT ctr inactive
Cc1occc1-c1nnc(SCC(=O)Nc2nccs2)n1CCc1ccccc1	CHT block -6.51 | CHT block conf inactive | HEK293 CHT ctr inactive
CCOC(=O)C1CCN(Cc2c(O)c3ccccc3oc2=O)CC1	CHT block -5.9 | CHT block conf 65.1% | HEK293 CHT ctr inactive
Cc1ccc(S(=O)(=O)Nc2nc3ccccc3nc2NCc2ccco2)cc1	none
